# Screening data as filed in PubChem.
# Only a selection was taken, and hits are over-represented in it overall.
# L major viab: Leishmania major promastigote growth inhibition. 200,000 tested, 9% active. inhibition, % at 10 µM. Leishmania major promastigotes, resazurin fluorescence viability; in the data active means inhibition above about 50%;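 further: promastigotes grown with compound for 44 hours at 28 °C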
# UPR CHOP act: apoptotic UPR (CHOP) activation; CHO-CHOP luciferase reporter, luminescence; percent of tunicamycin response over DMSO baseline; activation, % at 10 µM; 330,000 tested, 0.34% active;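 active means at 10 µM dose, activation of 40% or more, normalized to positive control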;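 further: 100% = tunicamycin at 10 µg/mL and 0% = DMSO alone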
#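 Assay system: CHO-CHOP cells, stable luciferase reporter of PERK-eIF2a-CHOP signalling / Buffer or medium: F12 plus 10% serum / Compound dosing: one dose, 10 µM in 0.5% DMSO / Times: 6 h compound treatment, 37 °C / Technique: luciferase luminescence / Read-out: % reporter activation, DMSO baseline versus tunicamycin full activation / Benchmarks: tunicamycin and DMSO controls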
# UPR XBP1 act: adaptive UPR (XBP1) activation; CHO-XBP1 luciferase reporter, IRE1-XBP1 UPR activation, luminescence; percent of tunicamycin response, DMSO as zero; activation, % at 20 µM; 330,000 tested, 0.33% active;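 active means versus positive control, 20 µM dose yields 30% or more activation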;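 further: 100% = tunicamycin at 10 µg/mL and 0% = DMSO only wells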
#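 assay system = CHO-XBP1 luciferase reporter cells | amount = 1000 cells/well | buffer or medium = F12 plus 10% FBS | compound dosing = single point, 20 µM final compound, 1% DMSO | incubation = 16-18 h cell attachment at 37 °C, then 6 h compound exposure | detection = Steady-Glo luminescence read | controls = tunicamycin 10 µg/mL and vehicle-only wells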
# Dynein transport: dynein cargo transport inhibition | 3617.4 mouse cells, GR-EGFP nuclear translocation imaging; test concentration mostly 20 µM; stimulated with dexamethasone, 1 µM; hits give low values | z-score, hits read low | 220,000 tested, 0.47% active;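 active means plate z-score of nuclear minus cytoplasmic receptor signal below a set negative limit, without overly bright fluorescence or cell loss, cut at about -3.5 in these data, passing the limit was not always enough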;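 further: z-score of nuclear minus cytoplasmic ring GR-EGFP intensity difference per well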
#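 Buffer or medium: Induction medium lacking tetracycline, stripped serum | Also added: Dexamethasone agonist, 1.0 µM final, for 30 min | Timing: 48 h induction, 1 h compound, 30 min dex at 37 °C | Detection: Formaldehyde fixation, Hoechst nuclear stain, 10x automated fluorescence imaging | Measure: Nuclear versus cytoplasmic GR-EGFP signal, averaged per well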
# CHOP inhibitor: inhibitors of CHOP induction in ER stress response | inhibition, % at 10 µM | 220,000 tested, 3.8% active | CHO-K1 CHOP-promoter luciferase, tunicamycin-induced, 15-18 h | AID 2732;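 active means compounds that reduced the stress-induced luciferase reporter signal by more than about 70% of percent inhibition, limit read from the data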;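 further: 0% = tunicamycin plus vehicle and 100% = wells without tunicamycin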
# T cruzi repl: T. cruzi replication inhibition; T. cruzi beta-gal in NIH3T3, luminescence, 90 h; inhibition, % (concentration not given with the values); 300,000 tested, 1.4% active; AID 1885;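 active means mean inhibition across valid replicates above about 55%, limit read from the data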;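 further: signal also drops with host cell toxicity which is not excluded here; 0% = plate median of DMSO wells and 100% = zero luminescence signal; higher percent means less beta-gal luminescence so fewer parasites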
#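 System: mouse NIH/3T3 fibroblasts infected with β-gal-expressing T. cruzi Tulahuen C4 / Input: NIH/3T3 cells, 5,000 per well / Buffer or medium: Low-serum DMEM with 2% FBS / Probe or stimulus: 5000 reporter trypomastigotes per well / Schedule: ≥90 h infection period, 3 h prior cell attachment / Measured by: GalScreen luminescence, 60 min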
# The depositor's hits bear a star; · = no result shown.
SMILES,L major viab,UPR CHOP act,UPR XBP1 act,Dynein transport,CHOP inhibitor,T cruzi repl
Cc1cc(C(=O)OCC(=O)c2cccs2)ccc1[N+](=O)[O-],·,1.3,1.3,·,·,·
Cc1ccc(-n2c3c(c(=O)[nH]c2=O)C(NS(=O)(=O)c2ccc(C)cc2)(C(F)(F)F)C(=O)N3)cc1 (stereo unspecified),-5.3,-1.1,-2.5,-0.286,0.9,-8.0
CCOC(=O)/C=C1\SCC(=O)N1CC(=O)NC(C)c1ccccc1 (stereo unspecified),-2.4,2.1,-0.5,-0.451,18.7,-2.7
O=C(c1cccc(C(F)(F)F)c1)C1CCCN(C(=O)CCCN2CCCC2=O)C1 (stereo unspecified),-5.1,-0.6,-0.2,-0.1,-0.4,-1.0
COc1ccc(-n2c(-c3ccccc3)c[n+]3c2CCC3)cc1,·,0.2,1.2,0.925,-12.8,12.2
COc1ccc2sc(N(CCN(C)C)C(=O)c3cc(Cl)sc3Cl)nc2c1,0.3,-0.8,0.0,0.489,-3.5,53.9
O=c1c(C=Nc2ccc(Cl)cc2)c[nH]n1-c1cccc(Cl)n1,-5.8,1.6,-1.3,0.188,83.4*,-4.6
O=C(NN1c2ccccc2CCc2ccccc21)c1ccccc1Br,-2.9,3.2,0.3,0.267,76.3*,-20.2
Cc1ccc(NC(=S)NCCCN2CCOCC2)cc1,77.8*,0.4,1.9,-0.0209,30.3,23.7
NS(=O)(=O)c1ccc(NC(CNS(=O)(=O)c2ccccc2)c2ccccc2)cc1 (stereo unspecified),4.0,0.7,-3.8,0.41,28.1,-4.2
C=CCNc1sc(C(=O)c2ccccc2)c(N)c1-c1nc2ccccc2s1,1.1,0.6,0.2,-0.619,81.8*,6.8
COC(=O)C1=CN(Cc2cccs2)C=C(C(=O)OC)C1c1ccc(OC)cc1OC,97.9*,0.5,-1.0,-0.499,1.7,25.5
CCOc1ccc(-c2cc(CCCC(=O)NCc3cccnc3)no2)cc1,28.9,0.3,-0.8,0.499,79.7*,-1.9
Cc1cc(C)c2c(=O)n(CC(=O)Nc3ccc(Br)c(C)c3)sc2n1,·,-1.4,-2.4,-0.829,0.5,39.6
CCc1nc(C)cn1S(=O)(=O)c1cc(Br)c(C)cc1OC,99.0*,0.0,-4.5,-0.337,28.1,-1.7
CCOc1ccc(CN(C)C(=O)[C@H](C)NC(=O)c2ccco2)cc1OC,·,2.1,4.3,·,·,-4.9
COc1ccc(CC2(CO)CCN(CC3=CC[C@H]4C[C@@H]3C4(C)C)CC2)cc1,82.5*,-0.2,2.6,-0.153,14.6,38.5
CCOc1ccc2ccccc2c1C(=O)N1CCN(c2ccccc2)CC1,82.8*,1.0,1.2,-1.03,·,-32.1
NNc1nc(Nc2ccccc2)nc(Nc2ccccc2)n1,100.5*,-0.1,1.2,2.35,3.5,40.9
CCN(Cc1cc(=O)n2ccsc2n1)c1cccc2ccccc12,-2.3,3.1,0.5,-0.376,34.1,12.8
COc1ccc(C(=O)/C=C/c2cc(OC)c(O)c(OC)c2)c(F)c1,89.8*,2.0,11.5,-3.08,-4.6,-8.1
Cc1ccc(C2/C=C\CC(NC(=O)OCC3c4ccccc4-c4ccccc43)CC(=O)N2Cc2ccccc2)cc1 (stereo unspecified),·,1.5,0.5,·,·,·
O=C(COC(=O)CCSc1ccc(Cl)cc1)NCc1ccc(Cl)cc1,-4.8,-1.4,-1.2,1.15,31.4,-6.8
O=C(O)c1ccccc1NC(=O)c1ccccc1Nc1ccccc1,·,-0.8,2.5,·,·,-3.1
CCCCn1nc(C(=O)Nc2nc3c(s2)CCCC3)c2ccccc2c1=O,42.3,0.8,13.7,-0.58,33.4,56.1*
CN1CCN(S(=O)(=O)c2cccc(S(=O)(=O)c3ccc(Cl)cc3)c2)CC1,-2.5,-1.6,0.9,-1.13,10.8,16.6
Cc1nnn(C23CC4CC(CC(CC(=O)Nc5ccc(C)c(C)c5)(C4)C2)C3)n1,68.1*,-0.5,-2.0,-0.0781,18.0,16.2
O=C(CNC(=O)c1cccc(F)c1)OCCOc1cccc(Cl)c1,·,0.5,0.8,·,·,-8.5
